Inhibition and IC50 data for eleven compounds are collected here from ChEMBL document CHEMBL1144498, “A two stage click-based library of protein tyrosine phosphatase inhibitors” (Bioorg Med Chem, 2007).

Structures are written as SMILES. pIC50: −log10 of the molar value.

For experiment [1], the system named is Yersinia pestis. The experiment is described as follows: Inhibition of Yersinia pestis protein tyrosine phosphatase at 10 uM. The method, boiled down: (§1)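 Single-concentration percent inhibition screen with p-NPP substrate, 2.9 mM for Yersinia PTP and 2.0 mM for PTP1B. Buffer was 50 mM 3,3-dimethylglutarate pH 7.0 with 1 mM EDTA, 50 mM NaCl and 10% DMSO, at room temperature. Initial hydrolysis rates were read at 405 nm from 10 to 130 s.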

Experiment [2] can be described thus: Inhibition of Yersinia pestis protein tyrosine phosphatase. The essentials:
(§2)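 p-NPP hydrolysis at room temperature in 50 mM 3,3-dimethylglutarate pH 7.0, 1 mM EDTA, 50 mM NaCl, 10% DMSO. Substrate was held at Km: Yersinia PTP 2.9, PTP1B 2.0, TCPTP 2.1, CD45 7.0 mM. Initial rates came from absorbance at 405 nm, 10–130 s after mixing. IC50 was obtained by Dixon analysis.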

A short description of experiment [3]: Inhibition of Yersinia pestis protein tyrosine phosphatase 1B. The method, boiled down:
as §2

Experiment [4] is described as follows: Inhibition of Yersinia pestis Protein tyrosine phosphatase TC. The essentials:
as §2

A short description of experiment [5]: Inhibition of Yersinia pestis protein tyrosine phosphatase CD45. The method, boiled down:
as §2

Experiment [6] deals with Yersinia pestis. The experiment is described as follows: Inhibition of Yersinia pestis protein tyrosine phosphatase at 100 uM. The essentials: as §1

Regarding `O=C(O)C(=O)c1ccc(-n2cc(C(=O)N[C@@H](Cc3c[nH]c4ccccc34)Cn3cc(-c4ccc(-c5cn(C[C@H](Cc6c[nH]c7ccccc67)NC(=O)c6cn(-c7ccc(C(=O)C(=O)O)cc7)nn6)nn5)cc4)nn3)nn2)cc1`, the inhibition in experiment [1] is greater than 60%. For the same compound, the negative logarithm of the IC50 (pIC50) in experiment [2] was 6.26; in experiment [3], 5.68; in experiment [4] it was 6.15; in experiment [5], 5.08.
For `Cc1ccc(S(=O)(=O)c2cn(C[C@H](Cc3c[nH]c4ccccc34)NC(=O)c3cn(-c4ccc(C(=O)C(=O)O)cc4)nn3)nn2)cc1`, the inhibition in experiment [1] is greater than 60%. Also, the negative-log IC50 (pIC50) is 5.68 in experiment [2], 5.13 in experiment [3], 5.59 in experiment [4] and 4.80 in experiment [5].
Regarding `C#CC(=O)N[C@H](CO)Cc1c[nH]c2ccccc12`, the inhibition in experiment [6] is greater than 60%.
For the compound `C#Cc1cccc(C#C)c1`, the inhibition in experiment [6] is greater than 60%.
Regarding `O=C(O)C(=O)c1ccc(-n2cc(C(=O)N[C@H](CO)Cc3c[nH]c4ccccc34)nn2)cc1`, the pIC50 is 4.24 in experiment [2] and 3.30 in experiment [3].
In experiment [6], `C#Cc1ccc(C#C)cc1` yielded an inhibition greater than 60%.
`C#Cc1ccc(-c2ccccc2)cc1` registered an inhibition in experiment [6] greater than 60%.
In experiment [1], `O=C(O)C(=O)c1ccc(-n2cc(C(=O)N[C@@H](Cc3c[nH]c4ccccc34)Cn3cc(-c4cccc(-c5cn(C[C@H](Cc6c[nH]c7ccccc67)NC(=O)c6cn(-c7ccc(C(=O)C(=O)O)cc7)nn6)nn5)c4)nn3)nn2)cc1` returned an inhibition greater than 60%. The pIC50 in experiment [2] was 5.89; in experiment [3], 5.39; in experiment [4] it was 5.74; in experiment [5] it was 5.07.
On to `O=C(O)C(=O)c1ccc(-n2cc(-c3ccc(-c4ccccc4)cc3)nn2)cc1`, for which the pIC50 is 4.35 in experiment [2] and 4.08 in experiment [3].
In experiment [1], `COc1ccc2cc(-c3cn(C[C@H](Cc4c[nH]c5ccccc45)NC(=O)c4cn(-c5ccc(C(=O)C(=O)O)cc5)nn4)nn3)ccc2c1` registered an inhibition greater than 60%. In addition, the negative logarithm of the IC50 (pIC50) in experiment [2] was 5.68; in experiment [3], 5.24; in experiment [4] it was 5.59; in experiment [5] it was 4.77.
`O=C(O)C(=O)c1ccc(-n2cc(-c3cccc(-c4cn(-c5ccc(C(=O)C(=O)O)cc5)nn4)c3)nn2)cc1`: the results for the negative logarithm of the IC50 (pIC50) in experiment [2] and in experiment [3] were 4.60 and 4.11, respectively.
